Assay results as given in publication PMC2926617 (Nucleic Acids Research, 2010).
“Also recorded” adds a separate entry of the source.

T1: CarS (Myxococcus xanthus, UniProt Q06911)
T1 sequence (Q06911 1-111): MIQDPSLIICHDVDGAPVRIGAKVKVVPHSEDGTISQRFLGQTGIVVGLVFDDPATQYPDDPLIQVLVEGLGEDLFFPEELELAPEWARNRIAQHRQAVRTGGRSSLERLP

T2: CarS1 (Myxococcus xanthus, UniProt Q06911)
T2 sequence (Q06911 1-86): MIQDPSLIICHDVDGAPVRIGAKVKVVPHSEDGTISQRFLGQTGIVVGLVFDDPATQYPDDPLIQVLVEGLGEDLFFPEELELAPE


Legend:
CarS [1] = molecular target: T1, CarS; experiment: ITC titration with CarS; format: binding; conditions: ITC
CarS1 [2] = molecular target: T2, CarS1; experiment: NMR chemical shift mapping on labeled H6CarS1; format: binding; conditions: ^15N, ^13C-H6CarS1 0.10–0.25 mM titrated with unlabeled CarANt, P01 or P02, 25°C or 45°C
CarS1 [3] = molecular target: T2, CarS1; experiment: Far-UV CD spectroscopy with CarS1; conditions: 1:1 molar ratio with CarS1, 25°C, 100 mM KF, 7.5 mM phosphate pH 7.5
How it was run: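 Far-UV CD at 25°C, 10–20 µM samples in 100 mM KF, 7.5 mM phosphate pH 7.5, three scans averaged, 0.2-nm steps. Peptide (18 µM) or CarANt (11 µM) was measured alone and mixed 1:1 with CarS1. The read-out was molar ellipticity difference between the mixture and CarS1 alone.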

CarS [4] = molecular target: T1, CarS; experiment: Far-UV CD spectroscopy with CarS; conditions: 25°C, 100 mM KF, 7.5 mM phosphate pH 7.5
How it was run: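 Far-UV CD was recorded at 25°C in 0.2-nm steps (adaptive sampling) with 2-nm slit width, averaging three scans. Samples were 10–20 µM protein, peptide or 1:1 mixture in 100 mM KF, 7.5 mM phosphate pH 7.5. The instrument was calibrated with (+)-10-camphorsulfonic acid.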

CarS(D52A/D53A) = experiment: ITC titration with CarS; format: binding, Myxococcus xanthus; conditions: pH 7.5
How it was run: (§1)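 ITC in 100 mM NaCl, 50 mM phosphate pH 7.5, 2 mM β-mercaptoethanol, 0.05% sodium azide; samples were dialysed or dissolved in this buffer and degassed. Cell held 20 µM CarANt or peptide, titrated with 30 injections of 0.22 mM CarS variant, stirring 300 rpm. Heat of dilution was subtracted using buffer controls. Data were fit to a single-site model; at least two independent titrations.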

CarS(F77A) = experiment: ITC titration with CarS; format: binding, Myxococcus xanthus; conditions: pH 7.5
How it was run: as §1

[5] = Analytical gel filtration of pure proteins; format: physicochemical; conditions: Superdex200, 50 mM phosphate pH 7.5, 2 mM β-mercaptoethanol
How it was run: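 Superdex200 analytical size-exclusion HPLC in 50 mM phosphate pH 7.5, 2 mM β-mercaptoethanol and the required NaCl. Samples were 10–50 µM pure protein, or CarNt or CarHNt mixed with CarS or variant at equivalent concentrations. Flow was 0.4 ml/min with detection at 280, 235 and 220 nm. Peak fractions were identified by SDS–PAGE. Mr was taken from elution volume via log Mr = 7.64 – 0.209 Ve.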

CarS [6] = molecular target: T1, CarS; experiment: Yeast two-hybrid interaction with CarS; format: cell-based; conditions: not shown
How it was run: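 Yeast EGY48 carrying lacZ reporter pSH18-34 was cotransformed (lithium acetate) with LexA–CarA and B42–CarS or variant fusions. Equal-density cultures were spotted on galactose or glucose (basal fusion expression) plates with leucine, grown 1 day at 30°C, then overlaid with X-Gal agarose for 2–3 h (Gal) or ≥7 h (Glu). Interaction was scored by blue colour; single-hybrid cells served as controls.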

| Molecule | KD relative to P01 and P02 (CarS [1]) | N (binding stoichiometry) (CarS [1]; CarS, 25 °C, pH 7.5, 100 mM NaCl, 50 mM phosphate, 2 mM β-mercaptoethanol, 0.05% sodium azide, 20 µM CarANt or peptide titrated with 0.22 mM CarS, average of at least two independent titrations) | ΔH (CarS [1]; CarS, 25 °C, pH 7.5, 100 mM NaCl, 50 mM phosphate, average of at least two independent titrations) [kcalmol^−1] | Kd (CarS [1]; CarS, 25 °C, pH 7.5, 100 mM NaCl, 50 mM phosphate, single-site binding model, average of at least two independent titrations) [nM] | Chemical shift perturbations of labeled H6CarS1 (CarS1 [2]) | Far-UV CD change / helix content in presence of CarS1 (CarS1 [3]) | Far-UV CD change in presence of CarS (CarS [4]) | ITC heat change / binding (CarS(D52A/D53A)) | ITC heat change / binding (CarS(F77A)) | Apparent Mr of pure protein [5] [kDa] | Two-hybrid interaction with CarS (CarS [6]) |
| --- | --- | --- | --- | --- | --- | --- | --- | --- | --- | --- | --- |
| CarANt: the highly basic and autonomously folded N-terminal DNA-binding domain of CarA (protein, left off: H6, end not stated, cleaved) MTLRIRTIARMTGIREATLRAWERRYGFPRPLRSEGNNYRVYSREEVEAVRRVARLIQEEGLSVSEAIAQVKTEPPRE | over an order of magnitude lower | 0.94 ± 0.01 | −9.24 ± 0.02 | ~10 | significant perturbations for the methyl cross-peaks of V26, L63, L75, L81 (Figure 1C) and I64 | no significant change | in a manner similar to CarS1 | could not be detected; also recorded: ^aHeat changes were negligible or undetected for the following titrations: (i) CarANt or P01 with CarS(F77A) or CarS(D52A/D53A); (ii) P03 with CarS or CarS1; (iii) TtP01 with CarS (for details on peptides P01, P02, P03, CHP01 and TtP01, see Figures 3A and 4A, and text) | could not be detected; also recorded: ^aHeat changes were negligible or undetected for the following titrations: (i) CarANt or P01 with CarS(F77A) or CarS(D52A/D53A); (ii) P03 with CarS or CarS1; (iii) TtP01 with CarS (for details on peptides P01, P02, P03, CHP01 and TtP01, see Figures 3A and 4A, and text) | 9.6 | – |
| R27A variant of whole CarH (protein) MAERTYRINIAAELAGVRVELIRAWEARYGVLTPRRTPAGYRAYTDRDVAVLKQLKRLTDEGVAISEAAKLLPQLMEGLEAEVAGRGASQDARPHAETWRESMLAATQAYDQPRVSDVLDEVLAALPPLKAFDEVLAPLLCDVGERWESGTLTVAQEHLVSQMVRARLVSLLHAAPLGRHRHGVLACFPEEEHEMGLLGAALRLRHLGVRVTLLGQRVPAEDLGRAVLALRPDFVGLSTVASRSAEDFEDTLTRLRQALPRGLPVWVGGAAARSHQAVCERLAVHVFQGEEDWDRLAGT | – | – | – | – | – | – | – | – | – | – | lack of interaction with CarS |
